The text below walks through data of article PMC4094229 (European journal of medicinal chemistry, 2013).

The test system of data set [1] is human breast cancer cell lines (MCF-7 and MDA-MB-231). The data set is described as follows: MTT assay, activity against cancer cells. The data set is classed as cell-based. The following applies: 72 h, up to 50 μM. The method in brief:
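ATCC cells were used. MCF-7 was grown in DMEM with 10% FBS, insulin, pyruvate and NEAA; MDA-MB-231 in DMEM with 10% FBS, NEAA and L-glutamine. Cells were seeded at 3×10³/well and exposed 72 h to 0, 1, 5, 10, 25, 50 μM, with a DMSO vehicle. MTT (5 mg/mL stock) was added for 2–4 h at 37°C; formazan was dissolved in DMSO and read at A570. Viability = mean OD treated/DMSO control; IC50 from three separate experiments.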
Background: Tetrazolium assays rely on reduction of a dye to a coloured formazan, in cell work by metabolically active cells.

The test system of a further data set is MCF-10A cells. Kind of data set: MTT cell viability assay, normal breast MCF-10A. The data set is classed as cell-based, human.
Data set [2] has as its system MCF-7 cells. Kind of data set: MTT cell viability assay, MCF-7. The data set is classed as cell-based. The following applies: Homo sapiens, MCF7, 72 h, read-out: IC50 MCF-7, MTT, 72 h, 1-50 μM.
The test system of the next data set is MDA-MB-231 cells. Kind of data set: Cell cycle distribution. The data set is classed as cell-based, human. The following applies: 24 h.
Data set [3] relates to MCF-7 cells. Kind of data set: Cell cycle distribution. The following applies: 24 h. The data set is classed as cell-based, human.

The structures appear in SMILES notation.

With `C=C1C(=O)O[C@@H]2CC(C)=C3[C@@H](C[C@H]12)[C@](C)(O)C[C@@H]3O` [Compound 10, deacetylinuchinenolide B], the “activity against cancer cells” value in data set [1] was “did not show visible activity”. On to `CC(=O)O[C@H]1C=C(CCO)[C@@H](C)C[C@H]2OC(=O)[C@@H](C)[C@@H]12` [Compound 9, 6β-acetoxysundiversifolide], for which the “activity against cancer cells” value in data set [1] is recorded as “did not exhibit any noticeable activity”. Regarding `CC(=O)O[C@H]1C(=O)[C@@]2(C)[C@H]([C@H](OC(=O)c3ccccc3)[C@]3(O)C[C@H](OC(=O)[C@H](O)[C@@H](NC(=O)c4ccccc4)c4ccccc4)C(C)=C1C3(C)C)[C@]1(OC(C)=O)CO[C@@H]1C[C@@H]2O` [Paclitaxel, reference compound], in the data set on MCF-10A cells (Homo sapiens, MCF-10A, 72 h, read-out: IC50 MCF-10A), the IC50 – broadly, the concentration needed to halve the response being measured – was 427 ± 55.4 nM. Take `COc1cccc2c1C(=O)c1c(O)c3c(c(O)c1C2=O)C[C@@](O)(C(=O)CO)C[C@@H]3O[C@H]1C[C@H](N)[C@H](O)[C@H](C)O1` [Doxorubicin]: the IC50 with MCF-7 cells [2] amounted to 700 ± 60 nM. As to `C=C1C(=O)O[C@H]2C[C@H](C)[C@H]3[C@@H](O)C[C@@](C)(O)[C@@]34O[C@H]4[C@H]12` [Compound 6, 5α,6α-epoxy-2α,4α-dihydroxy-1β-guai-11(13)-en-12,8α-olide], in data set [1], the “activity against cancer cells” value is on record as “did not show visible activity”. As for `C[C@@H]1C2=C[C@H]3[C@@H](C[C@@]2(C)CC[C@@H]1O)OC(=O)[C@@H]3C` [Compound 15, 3β-hydroxy-11α,13-dihydroalantolactone], the “activity against cancer cells” value in data set [1] is reported as “did not exhibit any noticeable activity”.

In the case of `C=C1C(=O)O[C@H]2C[C@H](C)[C@@]34C[C@@]5(C(=O)O[C@H]6C[C@@H](C)[C@@H]7[C@@H](OC(C)=O)C[C@H](O)[C@@]7(C)C[C@@H]65)[C@@H](C(C)=C3C[C@H]12)[C@@H]4O` [Compound 1, Lineariifolianoid E], the “effect on cell cycle progression” value with MDA-MB-231 cells (MDA-MB-231, 0, 1, 2.5 μM) was “dose-dependent cell cycle arrest in both S and G2/M phase”; in the data set with MCF-7 cells [3] (MCF-7, 0, 1, 2.5 μM), “dose-dependent cell cycle arrest in the G2/M phase”. For the same compound, the “cell cycle arrest at 2.5 μM” value is “significant increase in the number of cells in both S and G2/M phases” in the data set with MDA-MB-231 cells (MDA-MB-231, 2.5 μM); “a majority of the MCF-7 cells were arrested in the G2/M phase” in the data set with MCF-7 cells [3] (MCF-7, 2.5 μM). Besides, the “toxicity to MCF-10A cells” value in the data set on MCF-10A cells (normal breast cell line) is reported as “low toxicity”. For `C=C1C(=O)O[C@@H]2CC(C)=C3[C@@H](OC(C)=O)C[C@@](C)(O)[C@@H]3[C@@H](O)[C@H]12` [Compound 7, 6α-hydroxyinuchinenolide B], the “activity against cancer cells” value in data set [1] was “did not show visible activity”.
